From ChEMBL document CHEMBL1123499, “Synthesis, saludiuretic, and antihypertensive activity of 6,7-disubstituted 1(2H)- and 3,4-dihydro-1(2H)-phthalazinones” (1986)

Experiments:
Rattus norvegicus [1] = species: Rattus norvegicus; assay: Saluretic activity in rats after 0-5 hours, as chloride ion concentration in urine; type: functional
Outline: (§1)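 Male Sabra rats (170-200 g), fasted 18 h, dosed orally 50 mg/kg in saline at 25 mL/kg, eight per compound, two per metabolic cage, no food or water. Urine collected 5 and 24 h after dosing and centrifuged. Chloride titrated with Hg(NO3)2/diphenylcarbazone after HNO3 acidification; Na+ and K+ by atomic absorption.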

Rattus norvegicus [2] = species: Rattus norvegicus; assay: Saluretic activity in rats after 0-5 hours, as potassium ion concentration in urine; type: functional; outline: as §1
Rattus norvegicus [3] = species: Rattus norvegicus; assay: Compound was tested for antihypertensive activity in rat after 24 hr postdose; type: functional
Outline: (§2)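 DOCA/saline hypertensive Sprague-Dawley rats (250-350 g), six per group, given 10 mg/kg doca s.c. daily with saline until systolic BP reached 170 mmHg (usually 3-4 weeks). Oral 25 mg/kg in 5 mL/kg 1% methylcellulose. Systolic BP by tail-cuff before and 1, 4, 24 h after; drop reported as mean ± SD.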

Rattus norvegicus [4] = species: Rattus norvegicus; assay: Saluretic activity in rats after 0-24 hours, as chloride ion concentration in urine; type: functional; outline: as §1
Rattus norvegicus [5] = species: Rattus norvegicus; assay: Compound was tested for antihypertensive activity in rat after 1 hr postdose; type: functional; outline: as §2
Rattus norvegicus [6] = species: Rattus norvegicus; assay: Saluretic activity in rats after 5-24 hours, as ratio of Na+/K+ ion concentration in urine; type: functional; outline: as §1
Rattus norvegicus [7] = species: Rattus norvegicus; assay: Compound was tested for antihypertensive activity in rat after 4 hr postdose; type: functional; outline: as §2
Rattus norvegicus [8] = species: Rattus norvegicus; assay: Saluretic activity in rats after 0-24 hours, as potassium ion concentration in urine; type: functional; outline: as §1
Rattus norvegicus [9] = species: Rattus norvegicus; assay: Saluretic activity in rats after 0-5 hours, as sodium ion concentration in urine; type: functional; outline: as §1
Rattus norvegicus [10] = species: Rattus norvegicus; assay: Diuretic activity in rats at time intervals of 0-24 hours; type: functional, Urine
Outline: (§3)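 Male Sabra rats (170-200 g), starved 18 h, given 50 mg/kg by stomach tube in saline (25 mL/kg load), eight per compound, saline and furosemide controls run alongside. Held two per metabolic cage at 22 °C without food or water. Urine volume measured at 5 and 24 h collections.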

Rattus norvegicus [11] = species: Rattus norvegicus; assay: Saluretic activity in rats after 0-5 hours, as ratio of Na+/K+ ion concentration in urine; type: functional; outline: as §1
Rattus norvegicus [12] = species: Rattus norvegicus; assay: Diuretic activity in rats at time intervals of 0-5 hours; type: functional, Urine; outline: as §3
Rattus norvegicus [13] = species: Rattus norvegicus; assay: Saluretic activity in rats after 0-24 hours, as ratio of Na+/K+ ion concentration in urine; type: functional; outline: as §1
Rattus norvegicus [14] = species: Rattus norvegicus; assay: Saluretic activity in rats after 5-24 hours, as sodium ion concentration in urine; type: functional; outline: as §1
Rattus norvegicus [15] = species: Rattus norvegicus; assay: Saluretic activity in rats after 5-24 hours, as chloride ion concentration in urine; type: functional; outline: as §1
Rattus norvegicus [16] = species: Rattus norvegicus; assay: Saluretic activity in rats after 0-24 hours, as sodium ion concentration in urine; type: functional; outline: as §1
Rattus norvegicus [17] = species: Rattus norvegicus; assay: Diuretic activity in rats at time intervals of 5-24 hours; type: functional, Urine; outline: as §3
Rattus norvegicus [18] = species: Rattus norvegicus; assay: Saluretic activity in rats after 5-24 hours, as potassium ion concentration in urine; type: functional; outline: as §1

SMILES | Saluretic activity (Rattus norvegicus [1]) [m equiv kg-1] | Saluretic activity (Rattus norvegicus [2]) [m equiv kg-1] | Decrease in blood pressure (Rattus norvegicus [3]) [mmHg] | Saluretic activity (Rattus norvegicus [4]) [m equiv kg-1] | Decrease in blood pressure (Rattus norvegicus [5]) [mmHg] | Ratio (Rattus norvegicus [6]) | Decrease in blood pressure (Rattus norvegicus [7]) [mmHg] | Saluretic activity (Rattus norvegicus [8]) [m equiv kg-1] | Saluretic activity (Rattus norvegicus [9]) [m equiv kg-1] | Diuretic activity (Rattus norvegicus [10]) [mL] | Ratio (Rattus norvegicus [11]) | Diuretic activity (Rattus norvegicus [12]) [mL] | Ratio (Rattus norvegicus [13]) | Saluretic activity (Rattus norvegicus [14]) [m equiv kg-1] | Saluretic activity (Rattus norvegicus [15]) [m equiv kg-1] | Saluretic activity (Rattus norvegicus [16]) [m equiv kg-1] | Diuretic activity (Rattus norvegicus [17]) [mL] | Saluretic activity (Rattus norvegicus [18]) [m equiv kg-1]
CN1NCc2cc(Cl)c(S(N)(=O)=O)cc2C1=O | 6.2 | 2.55 | 22.7 | 9.35 | 31.3 | 1.13 | 45 | 7.82 | 4.45 | 11.8 | 1.74 | 5 | 1.33 | 5.98 | 3.15 | 10.43 | 6.8 | 5.27
Cn1ncc2cc(S(N)(=O)=O)c(Cl)cc2c1=O | 2.22 | 1.24 | 19.3 | 7.22 | 29.7 | 1.34 | 47 | 5.16 | 2.58 | 4.8 | 2.1 | 2.2 | 1.52 | 5.26 | 5 | 7.84 | 2.6 | 3.92
Cn1ncc2cc(Cl)c(S(N)(=O)=O)cc2c1=O | 7.27 | 2.67 | 26.3 | 9.57 | 31.7 | 1.15 | 47.7 | 4.76 | 8.7 | 8.8 | 3.27 | 6.1 | 2.33 | 2.4 | 2.3 | 11.1 | 2.7 | 2.09
NS(=O)(=O)c1cc2c(cc1Cl)CNN(Cc1ccco1)C2=O | 8.45 | 2.38 | 23 | 11.43 | 25.3 | 0.92 | 31.3 | 5.75 | 6.74 | 10.5 | 2.83 | 6.7 | 1.71 | 3.09 | 2.98 | 9.83 | 3.8 | 3.37
NS(=O)(=O)c1cc2c(cc1Cl)C(=O)NNC2 | 3.49 | 1.58 | 47.7 | 9.77 | 34.7 | 1.48 | 51 | 5.52 | 3.23 | 6.6 | 2.04 | 2.9 | 1.64 | 5.84 | 6.28 | 9.07 | 3.7 | 3.94
